# In PubChem BioAssay AID624466 (The Scripps Research Institute Molecular Screening Center, 2012):
# In all, about 360,000 compounds went through this assay and about 5,400 (1.5%) were called active.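 Rule for the calls: active = inhibition above a per-plate cutoff, the mean inhibition of test compounds on that plate plus 3 SD (cut at about 49% in these data); inactive = the rest.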 Shown is part of a subset that was picked to be rich in actives.
# Target: Trace amine-associated receptor 1 (Homo sapiens) (UniProt Q96RJ0)
# Sequence (Q96RJ0 whole entry, looked up): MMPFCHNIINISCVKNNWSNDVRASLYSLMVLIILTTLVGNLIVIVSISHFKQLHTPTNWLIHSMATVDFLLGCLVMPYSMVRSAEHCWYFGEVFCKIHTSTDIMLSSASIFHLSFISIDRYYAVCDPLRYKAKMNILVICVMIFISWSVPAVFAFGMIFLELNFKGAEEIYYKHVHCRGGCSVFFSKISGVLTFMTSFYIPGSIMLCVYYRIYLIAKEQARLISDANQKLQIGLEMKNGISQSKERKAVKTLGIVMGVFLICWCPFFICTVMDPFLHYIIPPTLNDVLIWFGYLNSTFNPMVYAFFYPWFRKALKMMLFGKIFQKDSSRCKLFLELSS
# Test: blockers of beta-PEA-driven TAAR1 calcium signal – Fluo-8 calcium fluorescence, CHO RD-HGA16 cells, primary screen (AID 624466);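 note: 0% = DMSO plus EC80 beta-PEA response and 100% = DMSO alone without agonist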
# Settings: CHO RD-HGA16 TAAR1, Fluo-8 calcium fluorescence, antagonist; at 3 µM; active compounds read high
# How it was run: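 Assay system: RD-HGA16 CHO cells with stable hTAAR1 and Gα16 / Reagent: EC80 β-phenethylamine stimulus / Doses: 3 µM, single point / Timing: dye loading 75 min at 37 °C, then 30 min room temperature / Measured by: Fluo-8 intracellular calcium dye fluorescence, real-time kinetic reads / Controls: vehicle wells and EC80 agonist wells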
row,SMILES,inhibition
1,Cc1cc(OCCCCOc2ccc(C#N)cc2)ccc1[N+](=O)[O-],51.1% (active)
2,COc1ccc(OC)c(CNC(=O)Cn2nc(C)c3c(C)n(-c4ccc(C)cc4)nc3c2=O)c1,-15.7% (inactive)
3,C[C@H](CO)N1C[C@H](C)[C@@H](CN(C)C(=O)Nc2ccccc2F)OCc2cn(nn2)CCCC1=O,6.99% (inactive)
4,CN(Cc1ccccc1)C(=O)COC(=O)c1ccccc1Nc1ccccc1,22.9% (inactive)
5,O=C1C(Cl)=C(Oc2ccccc2)C(=O)c2ccccc21,50.9% (active)
6,CN[C@H]1C[C@H]2c3cc(Oc4ccccc4C)ccc3CCN2C(=O)[C@H]1[C@H](C)O,0.22% (inactive)
7,CC1(C)C(=O)Nc2ccccc2N1C(=O)COC(=O)Cn1cnc2ccccc2c1=O,12.5% (inactive)
8,O=C(Cc1ccccc1)Nc1cccc(C(=O)N/N=C/c2ccco2)c1,7.95% (inactive)
9,CCOc1ccc(C(=O)Nc2ccc(CN3CCOCC3)cc2)cc1Cl,3.95% (inactive)
10,CC(=O)N1CCc2cc(S(=O)(=O)NC3CCCCC3)ccc21,6.97% (inactive)
11,O=C(Nc1ccc(F)cc1)C(CCc1ccccc1)N1CCN(CC(=O)N2CCCC2)CC1 (stereo not given),4.42% (inactive)
12,Clc1ccc2nc(-c3ccccc3)nc(C(Cl)Cl)c2c1,2.4% (inactive)
13,O=C(Nc1cccc(S(=O)(=O)N2CCCCC2)c1)c1cncc(Br)c1,28.2% (inactive)
14,Cc1cccc(NC(=O)C2CCN(S(=O)(=O)c3cccc4cccnc34)CC2)c1,32.8% (inactive)
15,CCCOc1ccc(F)cc1-c1cc(C(=O)Nc2ccc(F)c(Cl)c2)[nH]n1,38.5% (inactive)
16,CCOc1cc(N2CCOCC2)c(OCC)cc1NC(=O)C1=NN(c2cccc(C)c2)C(=O)CC1,44.9% (inactive)
17,NS(=O)(=O)c1ccc(NC(=O)COC(=O)c2c3c(nc4ccccc24)/C(=C\c2ccc4c(c2)OCO4)CCC3)cc1,6.15% (inactive)
18,Cc1nnsc1S(=O)(=O)Cc1ccccc1Cl,-3.1% (inactive)
19,O=C(Cc1c[nH]c2ccccc12)N/N=C/c1cccc(F)c1,15.8% (inactive)
20,Cc1ccc(SCC(=O)c2cc(C)c(OC(=S)N(C)C)c(C)c2)cc1,57% (active)
21,Cc1cc(N2CCN(C(=O)OC(C)(C)C)C[C@H]2C)ccc1N1CCN(Cc2ccccc2)[C@H](C)C1,8.39% (inactive)
22,O=C(Nc1ccc(C2CC2(Cl)Cl)cc1)c1cccc([N+](=O)[O-])c1 (stereo not given),49.6% (active)
23,COc1ccccc1CCn1cnc(-c2ccccc2)c1C(C)C,20% (inactive)
24,OC(c1ccccc1)(c1ccccc1)C1CCN(CCCOc2ccc(-c3ccsc3)cc2)CC1,51.2% (active)
25,Cc1ccc(Cc2c(-c3ccc(Cl)cc3)nc3c4ccccc4ccn23)cc1,-7.64% (inactive)
